The target in experiment [1] is T1, Adenosine receptor A3 (Homo sapiens, UniProt P0DMS8).
T1 sequence (P0DMS8 whole entry): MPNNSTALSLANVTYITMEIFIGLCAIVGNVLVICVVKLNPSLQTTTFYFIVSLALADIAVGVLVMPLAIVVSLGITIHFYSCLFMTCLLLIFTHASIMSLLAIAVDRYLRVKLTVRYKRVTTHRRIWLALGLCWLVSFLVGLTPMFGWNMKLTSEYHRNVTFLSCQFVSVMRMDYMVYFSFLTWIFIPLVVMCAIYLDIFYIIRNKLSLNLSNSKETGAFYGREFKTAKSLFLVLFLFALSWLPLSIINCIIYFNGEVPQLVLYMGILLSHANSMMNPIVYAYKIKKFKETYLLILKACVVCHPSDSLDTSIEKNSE
The experiment can be described thus: Inhibition of IB-MECA agonist-mediated cAMP production in CHO cell membranes expressing human Adenosine A3 receptor; range 4.4-15.2. The format is functional, cell-based.

The target of experiment [2] is Adenosine receptors; A2b & A3 (Homo sapiens) (UniProt P29275+P0DMS8). The experiment can be described thus: Selectivity ratio (h2B/hA3). Type of experiment: protein assay.
In experiment [3] the target is Adenosine receptors; A1 & A3 (Homo sapiens) (UniProt P30542+P0DMS8). The experiment can be described thus: Selectivity ratio (hA1/hA3). Type of experiment: protein assay.
Experiment [4] addresses T2, Adenosine receptor A1 (Homo sapiens, UniProt P30542).
T2 sequence (P30542 whole entry): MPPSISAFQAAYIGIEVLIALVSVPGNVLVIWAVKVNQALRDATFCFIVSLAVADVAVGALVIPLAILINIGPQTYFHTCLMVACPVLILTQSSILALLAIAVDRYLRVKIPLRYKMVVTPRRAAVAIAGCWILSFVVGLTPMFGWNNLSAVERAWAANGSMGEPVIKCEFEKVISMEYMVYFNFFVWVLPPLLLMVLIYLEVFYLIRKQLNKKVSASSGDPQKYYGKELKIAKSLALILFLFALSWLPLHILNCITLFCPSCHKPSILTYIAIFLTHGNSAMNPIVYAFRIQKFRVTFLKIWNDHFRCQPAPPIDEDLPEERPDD
The experiment can be described thus: Displacement of [3H]DPCPX from human Adenosine A1 receptor expressed in CHO cells; range 332-479. The format is cell-based. In short, it runs like this:
(§1)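 Human recombinant A1 receptor in CHO cell membranes, resuspended in 50 mM Tris HCl pH 7.4. Displacement run 120 min at 25 °C with 1 nM [3H]DPCPX, 50 µg protein per assay, and at least six to eight test concentrations. Nonspecific binding defined with CHA. Bound and free separated on glass-fiber filters; filter radioactivity counted. n = 3-6.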

Experiment [5] deals with T3, Adenosine receptor A2a (Homo sapiens, UniProt P29274). Kind of experiment: Displacement of [3H]SCH-58261 from human Adenosine A2A receptor expressed in HEK293 cells; range 174-230. Type of experiment: cell-based.
T3 sequence (P29274 whole entry): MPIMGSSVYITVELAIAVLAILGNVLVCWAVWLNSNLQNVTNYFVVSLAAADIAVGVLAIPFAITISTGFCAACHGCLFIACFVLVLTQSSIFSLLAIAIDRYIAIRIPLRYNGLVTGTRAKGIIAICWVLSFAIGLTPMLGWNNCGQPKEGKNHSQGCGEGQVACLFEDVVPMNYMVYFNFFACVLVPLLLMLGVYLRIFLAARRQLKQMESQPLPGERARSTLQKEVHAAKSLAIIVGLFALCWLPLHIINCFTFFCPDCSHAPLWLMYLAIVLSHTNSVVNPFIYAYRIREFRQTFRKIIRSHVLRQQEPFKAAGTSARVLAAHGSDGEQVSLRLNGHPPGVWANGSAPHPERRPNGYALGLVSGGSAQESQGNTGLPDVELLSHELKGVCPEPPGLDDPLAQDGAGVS
The target of experiment [6] is T4, Adenosine receptor A2b (Homo sapiens, UniProt P29275).
T4 sequence (P29275 whole entry): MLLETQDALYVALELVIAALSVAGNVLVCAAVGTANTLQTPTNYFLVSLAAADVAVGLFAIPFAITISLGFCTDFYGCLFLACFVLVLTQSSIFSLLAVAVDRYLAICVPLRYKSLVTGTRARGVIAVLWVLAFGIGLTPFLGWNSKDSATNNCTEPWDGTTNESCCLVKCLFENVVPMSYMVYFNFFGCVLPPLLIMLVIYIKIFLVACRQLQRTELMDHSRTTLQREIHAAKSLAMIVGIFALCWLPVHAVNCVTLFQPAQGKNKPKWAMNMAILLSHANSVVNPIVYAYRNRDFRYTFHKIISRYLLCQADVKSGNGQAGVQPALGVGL
Kind of experiment: Displacement of [3H]DPCPX from human Adenosine A2B receptor expressed in HEK293 cells; range 89-116. Type of experiment: cell-based. In a few lines:
(§2)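 Membranes from HEK-293 cells with human recombinant A2B receptor. Incubation 60 min at 25 °C in 50 mM Tris HCl, 10 mM MgCl2, 1 mM EDTA, 0.1 mM benzamidine, pH 7.4, with 2 IU/mL adenosine deaminase and 40 nM [3H]DPCPX. At least six to eight test concentrations. Nonspecific binding defined with NECA. n = 3-6.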

For experiment [7], the target named is T1, Adenosine receptor A3. The experiment can be described thus: Displacement of [3H]MRE3008-F20 binding at human Adenosine A3 receptor expressed in HEK cells; range 0.82-1.01. The format is cell-based, HEK293.
The target in experiment [8] is T1, Adenosine receptor A3. Kind of experiment: Displacement of [3H]MRE3008-F20 from human Adenosine A3 receptor expressed in HEK cells; range 0.61-0.83. Type of experiment: cell-based, HEK293.
Experiment [9] has as its target T3, Adenosine receptor A2a. The experiment can be described thus: Displacement of [3H]SCH-58261 from human Adenosine A2A receptor expressed in HEK293 cells; range 103-142. Type of experiment: cell-based.
Experiment [10] has as its target T2, Adenosine receptor A1. Kind of experiment: Displacement of [3H]DPCPX from human Adenosine A1 receptor expressed in CHO cells; range 245-370. Type of experiment: cell-based.
The target of experiment [11] is T4, Adenosine receptor A2b. Kind of experiment: Displacement of [3H]DPCPX from human Adenosine A2B receptor expressed in HEK293 cells; range 49-77. The format is cell-based. In a few lines:
(§3)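 Competition binding on membranes of HEK-293 cells carrying recombinant human A2B receptor. Incubation 60 min at 25 °C in 50 mM Tris HCl pH 7.4 with 10 mM MgCl2, 1 mM EDTA, 0.1 mM benzamidine and 2 IU/mL adenosine deaminase. Radioligand 40 nM [3H]DPCPX, at least six to eight test concentrations. NECA defined nonspecific binding. Bound ligand separated on glass-fibre filters and counted; n = 3-6.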

In experiment [12] the target is T3, Adenosine receptor A2a. Kind of experiment: Displacement of [3H]SCH-58261 from human Adenosine A2A receptor expressed in HEK293 cells; range 40-62. Type of experiment: cell-based.
In experiment [13] the target is T2, Adenosine receptor A1. The experiment can be described thus: Displacement of [3H]DPCPX from human Adenosine A1 receptor expressed in CHO cells; range 290-418. The format is cell-based. In short, it runs like this: as §1
For experiment [14], the target named is T1, Adenosine receptor A3. The experiment can be described thus: Displacement of [3H]MRE3008-F20 from human Adenosine A3 receptor expressed in HEK cells; range 0.37-0.56. Type of experiment: cell-based, HEK293.
In experiment [15] the target is T4, Adenosine receptor A2b. Kind of experiment: Displacement of [3H]DPCPX from human Adenosine A2B receptor expressed in HEK293 cells; range 124-180. The format is cell-based. In short, it runs like this:
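HEK-293 membranes expressing the human receptor were incubated 60 min at 25 °C. Six to eight test concentrations were used. Nonspecific binding was set with NECA. n = 3-6.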

For experiment [16], the target named is T1, Adenosine receptor A3. Kind of experiment: Displacement of [3H]MRE3008-F20 binding at human Adenosine A3 receptor expressed in HEK cells; range 0.77-0.96. Type of experiment: cell-based, HEK293.
Experiment [17] concerns the target T4, Adenosine receptor A2b. Kind of experiment: Displacement of [3H]DPCPX from human Adenosine A2B receptor expressed in HEK293 cells; […]. Type of experiment: cell-based. In a few lines:
as §3

Experiment [18] concerns the target T2, Adenosine receptor A1. The experiment can be described thus: Displacement of [3H]DPCPX from human Adenosine A1 receptor expressed in CHO cells; range 345-465. The format is cell-based.
Experiment [19] has as its target T3, Adenosine receptor A2a. Kind of experiment: Displacement of [3H]SCH-58261 from human Adenosine A2A receptor expressed in HEK293 cells; range 114-170. The format is cell-based.
The target of experiment [20] is T4, Adenosine receptor A2b. The experiment can be described thus: Displacement of [3H]DPCPX from human Adenosine A2B receptor expressed in HEK293 cells; range 56-103. Type of experiment: cell-based. In short, it runs like this: as §2
Experiment [21] deals with T3, Adenosine receptor A2a. The experiment can be described thus: Displacement of [3H]SCH-58261 from human Adenosine A2A receptor expressed in HEK293 cells; range 123-162. The format is cell-based.
Experiment [22] deals with T1, Adenosine receptor A3. Kind of experiment: Displacement of [3H]MRE3008-F20 from human Adenosine A3 receptor expressed in HEK cells; range 0.24-0.48. The format is cell-based, HEK293.
For experiment [23], the target named is T2, Adenosine receptor A1. Kind of experiment: Displacement of [3H]DPCPX from human Adenosine A1 receptor expressed in CHO cells; range 265-400. The format is cell-based. In a few lines:
as §1

The values below come from ChEMBL document CHEMBL1136016, “Synthesis, biological activity, and molecular modeling investigation of new pyrazolo[4,3-e]-1,2,4-triazolo[1,5-c]pyrimidine derivatives as human A(3) adenosine receptor antagonists” (J Med Chem, 2002).

SMILES strings stand for the structures.

`Cn1cc2c(nc(NC(=O)Nc3ccccc3Cl)n3nc(-c4ccco4)nc23)n1` yielded an IC50 on Adenosine receptor A3 [1] of 8.2 nM. Also, the Ratio worked out at 111 in [2] and 440 in experiment [3]. For the same compound, the Ki at Adenosine receptor A1 [4] turned out to be 400 nM; at Adenosine receptor A2a [5], 200 nM; at Adenosine receptor A2b [6], 101 nM; at Adenosine receptor A3 [7] it was 0.91 nM.
Turning to `CCCn1cc2c(nc(NC(=O)Nc3ccccc3Cl)n3nc(-c4ccco4)nc23)n1`, the inhibition constant Ki at Adenosine receptor A3 [8] amounted to 0.71 nM; on Adenosine receptor A2a [9], 121 nM; on Adenosine receptor A1 [10], 300 nM; on Adenosine receptor A2b [11], 61 nM. Moreover, the figures for the Ratio in experiment [2] and in [3] were 86 and 423, respectively.
Consider `CCCn1cc2c(nc(NC(=O)Nc3ccc(Br)cc3)n3nc(-c4ccco4)nc23)n1`, for which the Ki on Adenosine receptor A2a [12] came to 50 nM; at Adenosine receptor A1 [13], 350 nM; on Adenosine receptor A3 [14], 0.45 nM; at Adenosine receptor A2b [15] it was 150 nM. In addition, the Ratio in [2] came to 333; in experiment [3] it was 778.
Turning to `CCn1cc2c(nc(NC(=O)Nc3cccc(OC)c3)n3nc(-c4ccco4)nc23)n1`, the Ki was found to be 0.86 nM on Adenosine receptor A3 [16], 215 nM on Adenosine receptor A2b [17], 400 nM at Adenosine receptor A1 [18] and 140 nM on Adenosine receptor A2a [19]. The Ratio in experiment [2] came to 250; in experiment [3] it was 465.
For the compound `CCCn1cc2c(nc(NC(=O)Nc3ccc(Cl)cc3)n3nc(-c4ccco4)nc23)n1`, the Ki at Adenosine receptor A2b [20] turned out to be 76 nM; at Adenosine receptor A2a [21], 140 nM; at Adenosine receptor A3 [22], 0.34 nM; at Adenosine receptor A1 [23], 325 nM. The figures for the Ratio in [2] and in experiment [3] were 224 and 956, respectively.
